Calls of active or inactive are those of the source. The calls are words filed in the database; no cut-off is given here.
Tests used:
Rattus norvegicus [1] = experiment: Effect on tachycardia reflex in normotensive Wistar rat at 1 to 10 mg/kg, po by radiotelemetry; type: functional, organism-based; conditions: dose 1-10 mg/kg
In short: (§1)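 Conscious normotensive rats with telemetric implants received oral doses of 1, 3 or 10 mg/kg. Mean arterial pressure and heart rate were recorded continuously beyond 24 h.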

Aorta = experiment: Vasorelaxant activity in Chinchilla rabbit aortic ring assessed as inhibition of phenylephrine-induced contractions; type: functional, tissue-based; conditions: Oryctolagus cuniculus
Rattus norvegicus [2] = experiment: Reduction in blood pressure in normotensive Wistar rat at 10 mg/kg, po by radiotelemetry relative to control; type: functional; design: scale not given: the % may be the effect or the level left; in short: as §1
Rattus norvegicus [3] = experiment: Cardioprotective activity in renin-transgenic rat carrying [[…]] gene assessed as reduction in heart hypertrophy at 1 to 10 mg/kg, po bid for 21 days; type: functional, organism-based; conditions: dose 1-10 mg/kg, time 21.0 day
[4] = Blood clearance in Wistar rat at 0.3 mg/kg, iv measured up to 24 hrs by LC-MS analysis; type: ADME, organism-based; conditions: whole blood
In short: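 Rats dosed iv at 0.3 mg/kg; blood clearance determined.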

[5] = biological target: T1, Guanylate cyclase soluble subunit alpha-1 (Rattus norvegicus) (UniProt P19686); experiment: Activation of recombinant rat sGC alpha1 subunit expressed in CHO cells assessed as induction of [32P-cGMP] formation by measuring fold change at 100 uM using alpha-[32P-GTP] as substrate measured after 6 mins by luminescence assay; conditions: filed as activator
T1 sequence (whole entry): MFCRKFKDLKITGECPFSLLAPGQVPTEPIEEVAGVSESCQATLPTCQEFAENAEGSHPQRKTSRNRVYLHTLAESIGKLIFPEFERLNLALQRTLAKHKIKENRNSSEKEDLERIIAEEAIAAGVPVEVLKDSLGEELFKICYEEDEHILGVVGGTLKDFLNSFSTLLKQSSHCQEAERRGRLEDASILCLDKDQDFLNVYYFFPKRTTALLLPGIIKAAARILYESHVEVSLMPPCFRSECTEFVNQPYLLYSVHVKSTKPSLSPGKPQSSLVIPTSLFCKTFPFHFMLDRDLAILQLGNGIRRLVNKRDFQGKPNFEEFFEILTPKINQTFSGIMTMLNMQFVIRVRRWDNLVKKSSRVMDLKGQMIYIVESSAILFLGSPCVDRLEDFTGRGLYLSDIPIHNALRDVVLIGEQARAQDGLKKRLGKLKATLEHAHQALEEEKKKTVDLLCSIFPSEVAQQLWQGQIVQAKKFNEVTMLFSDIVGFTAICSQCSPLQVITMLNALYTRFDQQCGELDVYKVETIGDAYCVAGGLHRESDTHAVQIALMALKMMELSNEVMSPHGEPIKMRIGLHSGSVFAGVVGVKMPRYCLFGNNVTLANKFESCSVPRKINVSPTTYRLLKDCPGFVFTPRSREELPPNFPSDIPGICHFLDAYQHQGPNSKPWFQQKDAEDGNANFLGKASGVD
In short: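 Highly purified recombinant sGC enzyme was tested for stimulation of cGMP production across 0.01 to 100 μM of compound. The read-out was fold activation over basal enzyme activity. The method followed earlier published sGC stimulator/activator characterization.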

[6] = biological target: T1, Guanylate cyclase soluble subunit alpha-1 (Rattus norvegicus); experiment: Activation of recombinant rat sGC alpha1 subunit expressed in CHO cells assessed as induction of [32P-cGMP] formation by measuring efficacy using alpha-[32P-GTP] as substrate measured after 6 mins by luminescence assay relative to control; type: cell-based; conditions: filed as activator
[7] = Volume of distribution at steady state in cynomolgus monkey at 0.1 mg/kg, iv measured up to 24 hrs by LC-MS analysis; type: ADME, organism-based, Macaca fascicularis; conditions: in vivo, read-out: Vdss
Rattus norvegicus [8] = experiment: Reduction in blood pressure in spontaneous hypertensive Wistar rat at 0.3 to 3 mg/kg, po by radiotelemetry relative to control; type: functional; design: scale not given: the % may be the effect or the level left; conditions: dose 0.3-3 mg/kg
Heart = experiment: Reduction in coronary perfusion pressure in heart isolated from Wistar rat; type: functional, tissue-based; conditions: dose 0.01-10 µM
In short: (§2)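 Rat hearts in Langendorff perfusion were exposed to 10 nM–10 μM. Coronary perfusion pressure, heart rate, LVDP and +dp/dt were recorded.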

Rattus norvegicus [9] = species on record: Rattus norvegicus; experiment: Effect on left ventricular diastolic pressure in Wistar rat; type: functional; in short: as §2
[10] = Oral bioavailability in Beagle dog at 0.1 mg/kg measured up to 24 hrs by LC-MS analysis; type: ADME, organism-based, Canis lupus familiaris; conditions: in vivo
[11] = Activation of recombinant rat sGC expressed in CHO cells pretreated with ODQ for 3 hrs followed by compound treatment by luminescence assay; type: cell-based
Rattus norvegicus [12] = experiment: In vivo activation of sGC in po dosed renin-transgenic rat carrying [RenTG(mRRen2)27] gene assessed as increase in creatinine clearance pretreated with NO-synthase inhibitor L-NAME followed by compound administration twice daily for 21 days; type: functional, organism-based; conditions: dose 1-10 mg/kg, time 21.0 day
In short: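 L-NAME-treated renin transgenic rats were dosed BID. At study end, protein-to-creatinine ratio (mg/mmol) came from urinary protein and creatinine. Creatinine clearance (mL/min) came from plasma and urinary creatinine plus urine volume.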

[13] = biological target: T1, Guanylate cyclase soluble subunit alpha-1 (Rattus norvegicus); experiment: Activation of recombinant rat sGC alpha1 subunit expressed in CHO cells assessed as induction of [32P-cGMP] formation using alpha-[32P-GTP] as substrate measured after 6 mins by luminescence assay; type: cell-based; conditions: filed as activator
[14] = Blood clerance in cynomolgus monkey at 0.1 mg/kg, iv measured up to 24 hrs by LC-MS analysis; type: ADME, organism-based, Macaca fascicularis; conditions: whole blood
[15] = biological target: T1, Guanylate cyclase soluble subunit alpha-1 (Rattus norvegicus); experiment: Activation of recombinant rat sGC alpha1 subunit expressed in CHO cells assessed as induction of [32P-cGMP] formation at 0.01 to 100 uM using alpha-[32P-GTP] as substrate measured after 6 mins in presence of NO by luminescence assay; conditions: filed as activator, dose 0.01-100 µM

IC50 (Aorta): 39 nM | clearance [4]: 3.5 mL/min/kg | fold change (FC) [5]: 9.3 | Efficacy [6]: 58% | Vd [7]: 1.4 L/kg | bioavailability [10]: 48% | EC50 [11]: 2.1 nM | MEC [13]: 1.8 nM | clearance [14]: 2.67 mL/min/kg | Activity [15]: Active
Structure (SMILES): C[C@H]([C@H](C(=O)Nc1cc([C@@H](CC(=O)O)C2CC2)ccc1Cl)c1ccc(Cl)cc1)C(F)(F)F [RUNCACIGUAT]
Activity (Rattus norvegicus [1]): Active | Activity (Rattus norvegicus [2]): <=15% | Activity (Rattus norvegicus [3]): Active | Activity (Rattus norvegicus [8]): 5% | Activity (Heart): Dose-Dependent Effect | Activity (Rattus norvegicus [9]): inactive | Activity (Rattus norvegicus [12]): Dose-Dependent Effect

Source: ChEMBL document CHEMBL4808182, “Discovery of the Soluble Guanylate Cyclase Activator Runcaciguat (BAY 1101042)” (J Med Chem, 2021)
